{"source": "PubChem BioAssay AID623986", "about": "(Vanderbilt High Throughput Screening Facility, 2012)", "molecular_target": "Potassium voltage-gated channel subfamily KQT member 4 (Homo sapiens) (UniProt P56696)", "sequence (P56696 whole entry, looked up)": "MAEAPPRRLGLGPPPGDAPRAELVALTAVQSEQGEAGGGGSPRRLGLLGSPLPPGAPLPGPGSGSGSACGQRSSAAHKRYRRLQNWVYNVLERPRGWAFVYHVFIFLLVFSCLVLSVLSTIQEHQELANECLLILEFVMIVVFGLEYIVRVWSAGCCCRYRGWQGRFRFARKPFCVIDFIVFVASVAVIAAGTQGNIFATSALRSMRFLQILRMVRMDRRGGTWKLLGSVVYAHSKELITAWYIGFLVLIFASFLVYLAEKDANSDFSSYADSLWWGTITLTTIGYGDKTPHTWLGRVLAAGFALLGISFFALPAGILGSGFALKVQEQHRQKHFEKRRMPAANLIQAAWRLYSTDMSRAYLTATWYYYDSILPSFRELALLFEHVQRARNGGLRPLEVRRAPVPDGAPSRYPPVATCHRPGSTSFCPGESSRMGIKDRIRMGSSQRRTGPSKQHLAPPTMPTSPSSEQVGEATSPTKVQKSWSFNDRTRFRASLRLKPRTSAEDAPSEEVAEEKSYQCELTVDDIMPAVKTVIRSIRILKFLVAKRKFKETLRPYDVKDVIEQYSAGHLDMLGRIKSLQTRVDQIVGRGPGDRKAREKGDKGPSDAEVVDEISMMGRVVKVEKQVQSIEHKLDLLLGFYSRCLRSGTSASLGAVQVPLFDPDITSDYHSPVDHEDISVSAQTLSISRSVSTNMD", "test": "Kv7.4 channel modulation by thallium flux, dose response, selectivity assay for GIRK activator project, cell-based, human, concentration-response (AID 623986)", "method_in_brief": "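System: T-REx-293 cells stably expressing human Kv7.4 potassium channel | Read-out: Post-stimulus fluorescence slope, XE-991 baseline subtracted, as % vehicle | Incubation: Dye loading ~60 min room temperature, compound pretreatment 4 min | Detection: FluoZin-2 thallium flux fluorescence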", "note": "The source made the active and inactive calls. No rule for the calls is given here.", "data": [{"smiles": "Cc1cc(NC(=O)Nc2ccc(F)c(F)c2)n(-c2ccccc2)n1", "values": [{"measurement": "outcome", "result": "inactive"}]}]}
